In ChEMBL document CHEMBL1154372, “Steroidal sapogenins and glycosides from the rhizomes of Dioscorea bulbifera” (J Nat Prod, 2009):
The source made the active and inactive calls. No cut-off for these calls is given here.

Each compound was assayed on Bel-7402 (assay: Cytotoxicity against human Bel7402 cells at 10 uM after 48 hrs by MTT assay). Conditions: not given.
Assay type: functional
In short: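 Bel-7402 human hepatocellular carcinoma cells were grown in DMEM with 10% fetal calf serum at 37 °C under 5% CO2 and subcultured twice weekly. Cells were seeded at 7500 per well and, after 24 h, compound was added at 10 µM. After 48 h exposure in triplicate, MTT was added, formazan was dissolved in DMSO and absorbance was read at 570 nm. The value is % inhibition.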

Q: How did the Activity turn out when `C[C@@H]1O[C@@H](O[C@H]2[C@H](O[C@H]3CC[C@@]4(C)C(=CC[C@@H]5[C@@H]4CC[C@@]4(C)[C@H]5C[C@@H]5O[C@]6(CC[C@](C)(O)CO6)[C@@H](C)[C@@]54O)C3)O[C@H](CO)[C@@H](O)[C@@H]2O[C@@H]2O[C@@H](C)[C@H](O)[C@@H](O)[C@H]2O)[C@H](O)[C@H](O)[C@H]1O` was run?
A: The Activity was “inactive”.

Q: For `C[C@@H]1[C@@]2(CC[C@@](C)(CO)O2)O[C@H]2C[C@H]3[C@@H]4C=CC5=CC(=O)CC[C@]5(C)[C@H]4CC[C@]3(C)[C@]21O`, which Activity is on record?
A: The Activity was “inactive”.

Q: For `C[C@@H]1[C@@]2(CC[C@](C)(O)CO2)O[C@H]2C[C@H]3[C@@H]4CCC5=CC(=O)CC[C@]5(C)[C@H]4CC[C@]3(C)[C@]21O`, which Activity is on record?
A: Its Activity is “inactive”.

Q: Which Activity does the source give for `C/C(C(=O)CC[C@@H](C)CO)=C1/C(=O)C[C@H]2[C@@H]3CCC4=C[C@@H](O[C@@H]5O[C@H](CO)[C@@H](O)[C@H](O[C@@H]6O[C@@H](C)[C@H](O)[C@@H](O)[C@H]6O)[C@H]5O[C@@H]5O[C@@H](C)[C@H](O)[C@@H](O)[C@H]5O)CC[C@]4(C)[C@H]3CC[C@]12C` here?
A: The Activity was “inactive”.

Q: For `C[C@@H]1[C@@]2(CC[C@@](C)(CO)O2)O[C@H]2C[C@H]3[C@@H]4CCC5=CC(=O)CC[C@]5(C)[C@H]4CC[C@]3(C)[C@]21O`, which Activity is on record?
A: Its Activity is “inactive”.

Q: Which Activity does the source give for `C[C@@H]1CC[C@@]2(OC1)O[C@H]1C[C@H]3[C@@H]4CCC5=C[C@@H](O[C@@H]6O[C@H](CO)[C@@H](O)[C@H](O[C@@H]7O[C@@H](C)[C@H](O)[C@@H](O)[C@H]7O)[C@H]6O[C@@H]6O[C@@H](C)[C@H](O)[C@@H](O)[C@H]6O)CC[C@]5(C)[C@H]4CC[C@]3(C)[C@@]1(O)[C@@H]2C` here?
A: Its Activity is 99.1%.

Q: `C[C@@H]1O[C@@H](O[C@@H]2[C@@H](O)[C@H](O[C@H]3CC[C@@]4(C)C(=CC[C@@H]5[C@@H]4CC[C@@]4(C)[C@H]5C[C@@H]5O[C@]6(CC[C@](C)(O)CO6)[C@@H](C)[C@@]54O)C3)O[C@H](CO)[C@H]2O)[C@H](O)[C@H](O)[C@H]1O` was tested. Which Activity did it give?
A: The Activity was “inactive”.

Q: How did the Activity turn out when `C[C@@H]1CC[C@@]2(OC1)O[C@H]1C[C@H]3[C@@H]4CCC5=CC(=O)CC[C@]5(C)[C@H]4CC[C@]3(C)[C@@]1(O)[C@@H]2C` was run?
A: The Activity was “inactive”.

The compounds below were run on SMMC-7721 (assay: Growth inhibition of human SMMC7721 cells after 48 hrs by MTT assay). Conditions: SMMC-7721, 48 h.
Assay type: functional, cell-based
In short: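 SMMC7721 human hepatocellular carcinoma cells were kept in DMEM with 10% fetal calf serum at 37 °C and 5% CO2, and passaged twice weekly to stay in log growth. After 24 h at 7500 cells per well, compounds were added at various concentrations for 48 h, in triplicate. Viability was read as MTT formazan dissolved in DMSO, at 570 nm. IC50 determined; 10-hydroxycamptothecin served as positive control.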

Q: `C[C@@H]1CC[C@@]2(OC1)O[C@H]1C[C@H]3[C@@H]4CCC5=C[C@@H](O[C@@H]6O[C@H](CO)[C@@H](O)[C@H](O[C@@H]7O[C@@H](C)[C@H](O)[C@@H](O)[C@H]7O)[C@H]6O[C@@H]6O[C@@H](C)[C@H](O)[C@@H](O)[C@H]6O)CC[C@]5(C)[C@H]4CC[C@]3(C)[C@@]1(O)[C@@H]2C` was tested. Which IC50 did it give?
A: Its IC50 is 4540 nM.

Q: With `CC[C@@]1(O)C(=O)OCc2c1cc1n(c2=O)Cc2cc3cc(O)ccc3nc2-1` [HYDROXYCAMPTOTHECIN] as the compound, how does the IC50 read?
A: The IC50 was 140 nM.
